ChEMBL document CHEMBL2203249, “Optimization of a small tropomyosin-related kinase B (TrkB) agonist 7,8-dihydroxyflavone active in mouse models of depression” (J Med Chem, 2012)
Calls of active or inactive are those of the source. No cut-off for these calls is given here.

Tests used:
[1] = Drug recovery in human plasma at 5 uM; type: ADME, cell-free; conditions: read-out: Drug uptake
In short: (§1)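 Human plasma protein binding was tested at 5 μM, reporting fraction unbound, fraction bound and recovery. The assay was run by a contract lab.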

Plasma = assay: Fraction unbound in human plasma at 5 uM; type: ADME, cell-free; in short: as §1
CYP1A2 = biological target: T1, CYP1A2 (Homo sapiens, UniProt P05177); assay: Inhibition of CYP1A2 at 30 uM; type: ADME
T1 sequence (P05177 whole entry): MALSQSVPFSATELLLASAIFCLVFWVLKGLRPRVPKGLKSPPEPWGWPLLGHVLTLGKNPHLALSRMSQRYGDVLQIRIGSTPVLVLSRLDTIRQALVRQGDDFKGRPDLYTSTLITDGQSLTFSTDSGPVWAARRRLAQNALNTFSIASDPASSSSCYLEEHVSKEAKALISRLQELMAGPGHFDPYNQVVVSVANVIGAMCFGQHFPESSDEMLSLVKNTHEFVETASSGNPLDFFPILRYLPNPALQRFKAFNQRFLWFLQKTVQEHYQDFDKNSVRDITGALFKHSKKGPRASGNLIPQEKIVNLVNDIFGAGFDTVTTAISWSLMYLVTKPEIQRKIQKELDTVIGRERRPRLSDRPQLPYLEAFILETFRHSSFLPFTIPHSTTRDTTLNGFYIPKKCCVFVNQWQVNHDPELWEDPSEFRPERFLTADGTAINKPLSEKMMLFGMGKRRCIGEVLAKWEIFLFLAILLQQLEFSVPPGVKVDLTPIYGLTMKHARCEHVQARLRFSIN
In short: (§2)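 CYP inhibition was tested at 3 and 30 μM and reported as percent inhibition. The assay was run by a contract lab.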

CYP2D6 [2] = biological target: T2, CYP2D6 (Homo sapiens, UniProt P10635); assay: Inhibition of CYP2D6 at 30 uM; type: ADME
T2 sequence (P10635 whole entry): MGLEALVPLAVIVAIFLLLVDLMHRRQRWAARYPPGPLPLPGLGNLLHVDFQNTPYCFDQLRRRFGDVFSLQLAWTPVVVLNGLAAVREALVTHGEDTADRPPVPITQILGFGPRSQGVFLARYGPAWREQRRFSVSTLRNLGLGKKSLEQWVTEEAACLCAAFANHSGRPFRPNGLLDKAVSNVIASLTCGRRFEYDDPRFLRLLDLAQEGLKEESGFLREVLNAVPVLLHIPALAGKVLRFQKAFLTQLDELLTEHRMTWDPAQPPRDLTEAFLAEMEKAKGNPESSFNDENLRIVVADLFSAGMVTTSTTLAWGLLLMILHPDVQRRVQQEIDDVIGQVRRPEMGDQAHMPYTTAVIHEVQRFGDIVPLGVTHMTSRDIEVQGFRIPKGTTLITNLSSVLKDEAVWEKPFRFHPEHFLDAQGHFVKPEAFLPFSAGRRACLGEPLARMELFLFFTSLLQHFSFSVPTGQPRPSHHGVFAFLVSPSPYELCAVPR

CYP2D6 [3] = biological target: T2, CYP2D6; assay: Inhibition of CYP2D6 at 3 uM; type: ADME
CYP2C19 [4] = biological target: T3, CYP2C19 (Homo sapiens, UniProt P33261); assay: Inhibition of CYP2C19 at 30 uM; type: ADME; in short: as §2
T3 sequence (P33261 whole entry): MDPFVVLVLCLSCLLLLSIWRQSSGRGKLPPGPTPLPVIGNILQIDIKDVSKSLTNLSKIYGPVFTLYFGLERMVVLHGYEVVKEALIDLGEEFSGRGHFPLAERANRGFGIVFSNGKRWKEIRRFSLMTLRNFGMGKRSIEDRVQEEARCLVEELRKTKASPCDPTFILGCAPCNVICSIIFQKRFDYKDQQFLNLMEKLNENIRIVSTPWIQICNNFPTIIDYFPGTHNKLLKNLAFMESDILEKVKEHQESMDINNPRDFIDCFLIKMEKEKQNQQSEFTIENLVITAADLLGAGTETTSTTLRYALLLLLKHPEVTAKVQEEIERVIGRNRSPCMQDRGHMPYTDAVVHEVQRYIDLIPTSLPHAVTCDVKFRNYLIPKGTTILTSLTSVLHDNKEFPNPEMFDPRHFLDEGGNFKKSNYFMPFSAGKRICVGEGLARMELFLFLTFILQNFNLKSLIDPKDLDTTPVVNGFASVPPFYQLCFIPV

CYP2C19 [5] = biological target: T3, CYP2C19; assay: Inhibition of CYP2C19 at 3 uM; type: ADME; in short: as §2
CYP2C9 [6] = biological target: T4, CYP2C9 (Homo sapiens, UniProt P11712); assay: Inhibition of CYP2C9 at 3 uM; type: ADME; in short: as §2
T4 sequence (P11712 whole entry): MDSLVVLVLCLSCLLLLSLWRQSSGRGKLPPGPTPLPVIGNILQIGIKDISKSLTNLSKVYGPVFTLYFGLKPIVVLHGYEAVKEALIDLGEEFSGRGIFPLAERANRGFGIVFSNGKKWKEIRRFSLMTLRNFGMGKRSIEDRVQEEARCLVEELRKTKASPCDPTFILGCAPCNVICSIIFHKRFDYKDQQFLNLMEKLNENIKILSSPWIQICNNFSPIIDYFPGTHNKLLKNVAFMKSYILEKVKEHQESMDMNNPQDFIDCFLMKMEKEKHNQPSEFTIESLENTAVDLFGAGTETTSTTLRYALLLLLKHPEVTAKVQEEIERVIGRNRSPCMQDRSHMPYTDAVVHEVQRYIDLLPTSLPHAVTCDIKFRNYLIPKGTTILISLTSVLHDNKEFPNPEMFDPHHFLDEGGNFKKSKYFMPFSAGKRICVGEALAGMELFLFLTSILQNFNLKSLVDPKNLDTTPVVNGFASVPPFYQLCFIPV

CYP3A4 [7] = biological target: T5, CYP3A4 (Homo sapiens, UniProt P08684); assay: Inhibition of CYP3A4 at 3 uM using testosterone substrate; type: ADME; conditions: probe testosterone
T5 sequence (P08684 whole entry): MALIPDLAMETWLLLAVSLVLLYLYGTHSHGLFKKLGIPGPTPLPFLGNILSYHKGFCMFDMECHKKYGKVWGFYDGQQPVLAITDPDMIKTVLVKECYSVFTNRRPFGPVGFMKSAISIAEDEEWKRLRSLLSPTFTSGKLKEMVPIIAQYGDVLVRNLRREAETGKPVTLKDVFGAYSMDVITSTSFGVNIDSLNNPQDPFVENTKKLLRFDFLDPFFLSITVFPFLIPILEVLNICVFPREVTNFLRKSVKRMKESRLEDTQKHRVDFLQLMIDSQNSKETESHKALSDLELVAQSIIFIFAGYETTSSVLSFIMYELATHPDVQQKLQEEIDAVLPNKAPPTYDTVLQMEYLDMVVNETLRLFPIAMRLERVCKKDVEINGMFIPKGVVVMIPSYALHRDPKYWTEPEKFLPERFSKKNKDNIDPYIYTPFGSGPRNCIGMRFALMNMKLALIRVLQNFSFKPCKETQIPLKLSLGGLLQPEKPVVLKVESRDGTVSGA

CYP2C9 [8] = biological target: T4, CYP2C9; assay: Inhibition of CYP2C9 at 30 uM; type: ADME; in short: as §2
CYP3A4 [9] = biological target: T5, CYP3A4; assay: Inhibition of CYP3A4 at 30 uM using testosterone substrate; type: ADME; conditions: probe testosterone
CYP3A4 [10] = biological target: T5, CYP3A4; assay: Inhibition of CYP3A4 at 30 uM using modazolam substrate; type: ADME; conditions: probe midazolam (printed: modazolam)
CYP3A4 [11] = biological target: T5, CYP3A4; assay: Inhibition of CYP3A4 at 3 uM using modazolam substrate; type: ADME; conditions: probe midazolam (printed: modazolam)
[12] = Metabolic stability in human liver microsomes assessed as remaining parent compound at 1 uM after 1 hr in the absence of […]; type: ADME, Microsome; conditions: read-out: Stability
In short: (§3)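 Human liver microsomes were incubated with test compound at 1 μM for 1 h. Percent parent remaining was measured with cofactor and in a cofactor-free control. The work was done by a contract lab.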

[13] = Metabolic stability in human liver microsomes assessed as remaining parent compound at 1 uM after 1 hr in the presence of […]; type: ADME, Microsome; conditions: read-out: Stability; in short: as §3
HepG2 [14] = assay: Genotoxicity in human HepG2 cells assessed as induction of DNA lesion at 100 uM after 24 hrs by comet assay; type: toxicity, cell-based; conditions: hepg2, 24 h
In short: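 HepG2 cells were exposed to 100 μM for 24 h, with etoposide as positive control. Cells were embedded in agarose, lysed 2 h at 4°C at pH 10, unwound 40 min in alkali at pH >13 and electrophoresed at 25 V for 30 min at 4°C. After ethidium bromide staining, comet-tail nuclei were counted in >100 cells per field. Three independent experiments, one-way ANOVA.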

HepG2 [15] = assay: Genotoxicity in human HepG2 cells assessed as micronuclei formation at 50 uM after 24 hrs by DAPI staining; type: toxicity, cell-based; conditions: hepg2, 24 h
In short: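 HepG2 cells were exposed to 50 μM for 24 h, with benzo(a)pyrene as positive control. Cells were swollen in hypotonic KCl/NaCl for 10 min at 37°C, fixed in methanol/acetic acid 3:1 and stained with DAPI at 2 μg/ml. Three independent experiments, one-way ANOVA.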

Mus musculus [16] = assay: Agonist activity at TrkB receptor in C57BL/J6 mouse brain assessed as TrkB phosphorylation at tyrosine 816 in hippocampus at 2.5 mg/kg, po […] by Western blotting analysis; type: functional, organism-based; set-up: dose 2.5 mg/kg
In short: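 Male C57BL/6J mice were gavaged with 2.5 mg/kg/day for 21 days, with saline vehicle controls. Hippocampus was collected after the behavioural tests, and BrdU at 100 mg/kg i.p. was given 2 h before sacrifice. Lysates were immunoblotted for p-TrkB, total TrkB and p-Akt, and the p-TrkB/TrkB ratio was determined. Two replicate experiments, Student's t-test.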

Mus musculus [17] = assay: Agonist activity at TrkB receptor in C57BL/J6 mouse brain assessed as TrkB phosphorylation at tyrosine 816 in hippocampus at 2.5 mg/kg, po after 2 hrs by immunoblotting analysis; type: functional, organism-based; set-up: dose 2.5 mg/kg
Mus musculus [18] = assay: Toxicity in C57BL/J6 mouse assessed as increase in locomotion at 2.5 mg/kg, po administered qd for 21 days by locomotor activity assay; type: organism-based; set-up: dose 2.5 mg/kg, route oral; conditions: in vivo, 504 h
In short: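 Male C57BL/6J mice were given compound or saline vehicle by oral gavage once daily for 21 days, with forced swim and tail suspension tests also run. Ambulations (consecutive photobeam breaks) were recorded in automated locomotor chambers for 2 h, binned at 30 min intervals.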

Mus musculus [19] = assay: Antidepressant activity in C57BL/J6 mouse assessed as reduction of immobility at 2.5 mg/kg, po administered qd for 21 days recorded in last 4 mins by forced swim test; type: functional; set-up: scale not given: the % may be the effect or the level left
In short: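 Male C57BL/6J mice, 2–3 months old, were gavaged daily for 21 days with drug (5 or 2.5 mg/kg) or saline and adapted to the test room for 2 days. With no preswim, each mouse was placed for 6 min in a 16-cm cylinder of 24 °C water, 14 cm deep. Immobility in the last 4 min was scored blind and compared by unpaired t-test (n=6 or 8).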

Mus musculus [20] = assay: Agonist activity at TrkB receptor in C57BL/J6 mouse brain assessed as TrkB phosphorylation at tyrosine 816 in hippocampus at 1 mg/kg, po after 2 hrs by immunoblotting analysis; type: functional, organism-based; set-up: dose 1 mg/kg
In short: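 Hippocampus from male C57BL/6J mice was taken 2 h after a single 1 mg/kg oral dose. Brain was homogenised and ultracentrifuged, and 40 μg supernatant was immunoblotted for p-TrkB, p-Akt and p-MAPK.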

[21] = biological target: BDNF/NT-3 growth factors receptor (Rattus norvegicus) (UniProt Q63604); assay: Agonist activity at TrkB receptor in rat primary neurons assessed as Akt phosphorylation at 500 nM after 15 mins by immunoblotting analysis; type: functional
Sequence of BDNF/NT-3 growth factors receptor (Rattus norvegicus) (Q63604 whole entry): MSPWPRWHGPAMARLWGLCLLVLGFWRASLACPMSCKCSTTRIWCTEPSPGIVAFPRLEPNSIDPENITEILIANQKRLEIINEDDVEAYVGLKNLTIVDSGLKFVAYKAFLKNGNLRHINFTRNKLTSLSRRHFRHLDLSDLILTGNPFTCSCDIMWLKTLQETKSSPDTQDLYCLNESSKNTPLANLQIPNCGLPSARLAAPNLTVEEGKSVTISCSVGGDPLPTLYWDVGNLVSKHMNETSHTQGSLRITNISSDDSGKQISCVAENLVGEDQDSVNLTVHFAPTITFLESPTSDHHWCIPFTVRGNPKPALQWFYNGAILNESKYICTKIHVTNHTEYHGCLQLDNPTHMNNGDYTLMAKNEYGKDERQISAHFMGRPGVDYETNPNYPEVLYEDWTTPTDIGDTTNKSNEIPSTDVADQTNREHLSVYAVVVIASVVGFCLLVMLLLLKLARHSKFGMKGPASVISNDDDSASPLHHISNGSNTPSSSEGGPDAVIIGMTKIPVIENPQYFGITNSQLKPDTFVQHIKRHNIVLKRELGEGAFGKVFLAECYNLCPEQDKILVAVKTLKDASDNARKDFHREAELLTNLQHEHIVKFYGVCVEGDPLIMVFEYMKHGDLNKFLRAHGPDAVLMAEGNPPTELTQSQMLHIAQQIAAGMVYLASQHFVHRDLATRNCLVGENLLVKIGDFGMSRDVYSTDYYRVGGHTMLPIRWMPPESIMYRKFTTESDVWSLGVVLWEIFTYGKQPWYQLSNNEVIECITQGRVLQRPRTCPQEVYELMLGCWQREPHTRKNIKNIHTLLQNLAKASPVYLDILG
In short: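 Primary cortical cultures from E17 rat embryos were exposed to 500 nM for 15 min. Lysates were immunoblotted for p-TrkB and p-Akt (20 μg per lane). Two replicate experiments.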

Mus musculus [22] = assay: Antidepressant activity in C57BL/J6 mouse assessed as reduction of immobility at 2.5 mg/kg, po administered qd for 21 days by tail suspension test; type: functional, organism-based; set-up: dose 2.5 mg/kg
In short: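 Male C57BL/6J mice were gavaged once daily for 21 days with 2.5 mg/kg or saline vehicle, then tested for immobility during tail suspension. n=8, Student's t-test.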

| remaining at 5 µM [1] [%] | Fu (Plasma) [%] | inhibition at 30 µM (CYP1A2) [%] | inhibition at 30 µM (CYP2D6 [2]) [%] | inhibition at 3 µM (CYP2D6 [3]) [%] | inhibition at 30 µM (CYP2C19 [4]) [%] | inhibition at 3 µM (CYP2C19 [5]) [%] | inhibition at 3 µM (CYP2C9 [6]) [%] | inhibition at 3 µM (CYP3A4 [7]) [%] | inhibition at 30 µM (CYP2C9 [8]) [%] | inhibition at 30 µM (CYP3A4 [9]) [%] | inhibition at 30 µM (CYP3A4 [10]) [%] | inhibition at 3 µM (CYP3A4 [11]) [%] | remaining at 1 h, 1 µM [12] [%] | remaining at 1 h, 1 µM [13] [%] | Compound | Activity (HepG2 [14]) | Activity (HepG2 [15]) | Activity (Mus musculus [16]) | Activity (Mus musculus [17]) | Activity (Mus musculus [18]) | further results |
| --- | --- | --- | --- | --- | --- | --- | --- | --- | --- | --- | --- | --- | --- | --- | --- | --- | --- | --- | --- | --- | --- |
| 86.3 | 0.03 | 66.1 | 32 | 8.7 | 57.7 | 11.1 | 12.4 | 4.5 | 73.6 | 43.3 | 40.5 | 10.8 | 92.2 | 25.4 | Cc1nc2ccc3c(=O)cc(-c4ccc(N5CCCC5)cc4)oc3c2[nH]1 | Non-toxic | Non-toxic | Active | Active | Non-toxic | Activity (Mus musculus [19]): 45%; Activity (Mus musculus [20]): Active; Activity [21]: Active; Activity (Mus musculus [22]): Active |
| 97 | 0.07 | 75.9 | 81.6 | 7.2 | 90 | 16.2 | 11.9 | 3.4 | 52.9 | 18.7 | 48.1 | 3.9 | 79.6 | 1.2 | O=c1cc(-c2ccc(N3CCCC3)cc2)oc2c1ccc1cc[nH]c12 | Non-toxic | Non-toxic | Active | Active | Non-toxic | Activity (Mus musculus [19]): inactive; Activity (Mus musculus [20]): Active; Activity [21]: Active; Activity (Mus musculus [22]): inactive |
